The source made the active and inactive calls.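 Rule for the calls, unless noted: active = NADPH fluorescence slope more negative than the mean of all samples by about 3 SD, 99.7% confidence; inactive = the rest.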
Experiments:
[1] = inhibitors of TNFa-induced NFkB p65 translocation, primary screen, imaging, HUVEC, MLSMR starter and 10KST1 sets (AID 438;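 active = inhibition above 20% together with a positive visual image hit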;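 note: compound added about 3h40 before a 20 min TNFalpha stimulation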;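 for inhibition: signal is the nuclear over cytoplasmic p65 intensity ratio per well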); conditions: HUVEC TNFa-induced p65 nuclear translocation; cell count: measured here: nuclei count (cytotoxicity indicator), at 2.08 µM; inhibition: at 2 µM, stronger effect = higher value, 0% TNFa-plus-vehicle, 100% no-TNFa wells
[2] = inhibitors of mutant huntingtin aggregation, primary screen, imaging, exon1htt(103Q)mCFP cells, high-content imaging (AID 483;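 active = visual image review flags a hit and inhibition of aggregation exceeds 20%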;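 note: compound exposure lasted 3 days before fixation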;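 for nuclei count: percent of the per-plate median nuclei count of sample wells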); conditions: exon1htt(103Q)mCFP cell line, aggregate imaging, at 2 µM; inhibition of aggregation: stronger effect = higher value; nuclei count: measured here: cell count, toxicity
[3] = inhibitors of E-selectin induction by TNFa, primary screen, imaging, HUVEC, immunofluorescence, MLSMR starter and 10KST1 sets (AID 487;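 active = visually confirmed hit in the image check and inhibition above 20%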;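 for inhibition: signal is fraction of cell area covered by stained E-selectin grains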;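 for nuclei count: 100% = median nuclei count of all wells on the same plate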); conditions: HUVEC TNFalpha-induced E-selectin immunofluorescence imaging, at 2 µM; inhibition: stronger effect = higher value; nuclei count: measured here: cell number, toxicity
[4] = target: Voltage-gated potassium channel subunit beta-2 (Rattus norvegicus) (UniProt P62483); assay: KvBeta enzyme negative modulators, primary screen, biochemical, NADPH fluorescence (AID 622;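 active = fluorescence slope higher than the sample average by over 3 SD, cut at about -0.22 in these data, passing the limit was not always enough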;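 note: slope of raw intensity against log time taken from 70 to 1610 s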); conditions: recombinant KvBeta, 4-cyanobenzaldehyde reduction, at 10 µM, stronger effect = higher value
[5] = target: Voltage-gated potassium channel subunit beta-2 (Rattus norvegicus) (UniProt P62483); assay: KvBeta positive modulators, primary screen, biochemical, NADPH fluorescence (AID 623); conditions: Recombinant KvBeta, NADPH fluorescence decrease slope, 10 min; at 10 µM; stronger effect = lower value;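 note: fluorescence intensity change per second fitted from 20 to 320 s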
[6] = target: Alpha-2C adrenergic receptor (Homo sapiens) (UniProt P18825); assay: modulators of alpha2C/GIRK thallium flux, primary screen, cell-based, HEK293 alpha2C/GIRK1/2 (AID 624;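 active = fluorescence slope after compound addition differing from the mean of all screened samples at 99.7% confidence, in either direction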;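 note: slope of fluorescence ratio to pre-addition baseline per second over 15 to 24 s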); conditions: thallium flux BTC fluorescence, at 10 µM, actives lie on both sides
[7] = inhibitors of larval lipid processing in zebrafish, primary screen, whole organism, PED6 fluorescence, gall bladder and intestine (AID 686;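 active = a full or partial loss of lipid-probe fluorescence in the fish gall bladder, intestine or both, judged by eye; inactive = no fluorescence loss, or compound toxic to the fish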;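 note: larvae 5 to 7 days old with five fish per well; signal comes from phospholipase A2 cleavage of quenched PED6 carried via bile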); conditions: Zebrafish larvae PED6 lipid processing, fluorescence scoring; screened at 20 µM (by protocol)
How it was run: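 Incubation: overnight exposure of larvae to compound plus PED6 / Test system: live zebrafish larvae aged 5-7 days, whole organism / Amount: 5 larvae per well / Read-out basis: visual per-well fluorescence inhibition score / Signal: visual fluorescence microscopy scoring of gall bladder, gut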

[8] = inhibitors of Sendai virus-induced IRF3 signaling, primary screen, TLR/RLR signaling modifier project, cell-based, Sendai virus stimulus, luciferase, 10K MLSCN set (AID 602276;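 active = inhibition at or above 50% at 10 µM; inactive = inhibition below 50%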;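 note: firefly luciferase from ISG56 promoter only with Renilla not read in this screen; 0% = Sendai virus plus DMSO and 100% = medium plus DMSO without virus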); conditions: HEK293 RL24 IRF3 luciferase reporter, at 10 µM, stronger effect = higher value
[9] = inhibitors of poly I:C-induced TLR3 signaling, primary screen, cell-based, poly I:C stimulus, luciferase, 10K MLSCN set (AID 602277;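 active = inhibition of the reporter signal at or above 50%; inactive = inhibition below 50%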); conditions: HEK293-TLR3 RL24 IRF3 luciferase reporter, at 10 µM, stronger effect = higher value

Chain of Alpha-2C adrenergic receptor (Homo sapiens) (P18825 whole entry, looked up): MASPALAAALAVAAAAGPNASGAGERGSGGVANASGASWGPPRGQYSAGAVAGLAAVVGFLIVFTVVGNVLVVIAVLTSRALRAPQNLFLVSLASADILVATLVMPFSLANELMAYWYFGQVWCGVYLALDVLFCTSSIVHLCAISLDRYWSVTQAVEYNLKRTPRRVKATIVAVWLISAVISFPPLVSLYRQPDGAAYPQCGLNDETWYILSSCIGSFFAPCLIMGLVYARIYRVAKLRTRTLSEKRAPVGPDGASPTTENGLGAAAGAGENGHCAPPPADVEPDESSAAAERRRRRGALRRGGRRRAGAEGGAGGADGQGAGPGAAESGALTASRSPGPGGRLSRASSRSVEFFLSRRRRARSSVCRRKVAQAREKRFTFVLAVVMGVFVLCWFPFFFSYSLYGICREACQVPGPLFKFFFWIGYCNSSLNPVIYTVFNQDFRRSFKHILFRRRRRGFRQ
Chain of Voltage-gated potassium channel subunit beta-2 (Rattus norvegicus) (P62483 whole entry, looked up): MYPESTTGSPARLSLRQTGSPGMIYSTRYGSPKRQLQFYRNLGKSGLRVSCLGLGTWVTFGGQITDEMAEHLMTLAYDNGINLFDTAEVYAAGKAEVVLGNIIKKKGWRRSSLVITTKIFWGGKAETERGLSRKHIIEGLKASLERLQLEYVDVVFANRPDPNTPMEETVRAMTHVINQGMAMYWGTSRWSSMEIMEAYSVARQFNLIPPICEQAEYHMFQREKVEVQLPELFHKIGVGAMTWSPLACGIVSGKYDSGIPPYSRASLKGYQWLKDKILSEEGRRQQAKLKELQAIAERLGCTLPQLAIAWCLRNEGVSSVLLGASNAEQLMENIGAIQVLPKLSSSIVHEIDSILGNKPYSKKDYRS

Row | Compound | cell count [1] | inhibition [1] | inhibition of aggregation [2] | nuclei count [2] | inhibition [3] | nuclei count [3] | fluorescence slope [4] | NADPH fluorescence slope [5] | slope [6] | outcome [7] | inhibition [8] | inhibition [9]
1 | CC1=Nn2c(nnc2-c2ccccc2)SC1 | 303 | -2.7% (inactive) | -6.5% (inactive) | 121% | -19.2% (inactive) | 108% | -0.374 (inactive) | -1.6e-05 (inactive) | 0.00576 (inactive) | inactive | 11.5% (inactive) | -4.42% (inactive)
2 | O=C(O)c1ccc(CSc2ncn[nH]2)cc1 | 352 | -2.9% (inactive) | -12.6% (inactive) | 108% | -14.9% (inactive) | 114% | -0.42 (inactive) | -2.8e-05 (inactive) | 0.00649 (inactive) | inactive | 6.95% (inactive) | 1.16% (inactive)
3 | CCN1CCN(c2nc3c(c(=O)n(C)c(=O)n3C)n2Cc2cccc3ccccc23)CC1 | 471 | -6% (inactive) | 14.8% (inactive) | 85.1% | 35.5% (inactive) | 80.6% | -0.46 (inactive) | -5.6e-05 (inactive) | 0.00535 (inactive) | inactive | 12.4% (inactive) | 18.7% (inactive)
4 | COc1ccc2cc(C(c3nnnn3C(C)(C)C)N3CCc4ccccc4C3)c(=O)[nH]c2c1 (centres undefined) | 311 | 11.9% (inactive) | 5.3% (inactive) | 100% | 1% (inactive) | 94.4% | -0.347 (inactive) | -5.8e-05 (inactive) | 0.00475 (inactive) | inactive | 24.2% (inactive) | 44.5% (inactive)
5 | Cc1ccc(CS(=O)(=O)Cc2ccc(C(=O)NCc3ccccn3)o2)cc1 | 454 | 6% (inactive) | -2.9% (inactive) | 102% | 8.5% (inactive) | 93.1% | -0.18 (inactive) | -2.3e-05 (inactive) | 0.00535 (inactive) | inactive | 12% (inactive) | 7.77% (inactive)
6 | Cc1cccc(C)c1NC(=O)COC(=O)c1nonc1N | 429 | -1.3% (inactive) | 3.6% (inactive) | 99.3% | 32.7% (inactive) | 87.2% | -0.34 (inactive) | -6.4e-05 (inactive) | 0.0052 (inactive) | inactive | 4.72% (inactive) | 2% (inactive)
7 | CCn1nnnc1SCC(=O)N1c2ccccc2CCc2ccccc21 | 568 | -4.6% (inactive) | 2% (inactive) | 96.3% | -32.7% (inactive) | 117% | -0.377 (inactive) | -5.8e-05 (inactive) | 0.00737 (inactive) | inactive | 1.39% (inactive) | 1.68% (inactive)
8 | CN(C)C(CNC(=O)Nc1cccc(Cl)c1)c1cccnc1 (centres undefined) | 298 | -5.5% (inactive) | 1.1% (inactive) | 67.5% | -40.7% (inactive) | 115% | -0.427 (inactive) | -5.1e-06 (inactive) | 0.00889 (active) | inactive | 18.9% (inactive) | 26.3% (inactive)
9 | CCn1c(SCC(=O)Nc2ccc3c(c2)OCO3)nnc1-c1cnccn1 | 542 | -3.4% (inactive) | 1.7% (inactive) | 89.2% | -72.2% (inactive) | 118% | -0.437 (inactive) | -5.6e-05 (inactive) | 0.00469 (inactive) | inactive | 15.5% (inactive) | 16.7% (inactive)
10 | COc1ccc(C(C)NC(=O)c2ccoc2C)cc1OC (centres undefined) | 307 | -8.9% (inactive) | -2.3% (inactive) | 105% | 51.2% (inactive) | 54.3% | -0.383 (inactive) | -2.1e-05 (inactive) | 0.00668 (inactive) | inactive | 14.4% (inactive) | 19.8% (inactive)
11 | O=C(NCCCN1CCN(c2cccc(Cl)c2)CC1)c1ccc(N2CCCC2=O)cc1 | 763 | -10% (inactive) | 11.5% (inactive) | 97.9% | 46.9% (inactive) | 105% | -0.479 (inactive) | -5.9e-05 (inactive) | 0.00509 (inactive) | inactive | 10.3% (inactive) | 0.162% (inactive)
12 | O=C(Cn1[nH]c(=O)c2ccccc2c1=O)OCC(=O)N1CCCc2ccccc21 | 335 | 4.2% (inactive) | -9% (inactive) | 98.2% | -37% (inactive) | 117% | -0.389 (inactive) | -6e-05 (inactive) | 0.00579 (inactive) | inactive | 8.5% (inactive) | 10.3% (inactive)
13 | Cc1cc(NC(=O)CSc2nc3c(c(-c4cccnc4)c2C#N)CCC3)no1 | 595 | -2.9% (inactive) | 0.1% (inactive) | 96.3% | 15.2% (inactive) | 88.6% | -0.337 (inactive) | -6.5e-05 (inactive) | 0.00719 (inactive) | inactive | 0.978% (inactive) | -3.11% (inactive)
14 | O=C(c1cnc2sccn2c1=O)N1CCc2ccccc2C1 | 438 | -3% (inactive) | 4.4% (inactive) | 86.1% | -376% (inactive) | 102% | -0.398 (inactive) | -5.3e-05 (inactive) | 0.00452 (inactive) | inactive | -4.13% (inactive) | 99% (active)
15 | COc1ccccc1C(=O)NCC(=O)Nc1ccccc1 | 258 | -2.3% (inactive) | 14.2% (inactive) | 94.4% | 59% (inactive) | 27.8% | -0.451 (inactive) | -4.6e-05 (inactive) | 0.00528 (inactive) | inactive | 6.26% (inactive) | 8.93% (inactive)
16 | CCCn1c(SCC(=O)NC(=O)NCc2ccco2)n[nH]c1=O | 424 | 3.7% (inactive) | -7.6% (inactive) | 73.3% | -178% (inactive) | 117% | -0.39 (inactive) | -3.4e-05 (inactive) | 0.00519 (inactive) | inactive | 2.79% (inactive) | 15.3% (inactive)
17 | Cc1cc(C(F)(F)F)c2c(C)nn(CCc3nn[nH]n3)c2n1 | 863 | 1.1% (inactive) | 11.9% (inactive) | 112% | -20% (inactive) | 117% | -0.368 (inactive) | 1.8e-05 (inactive) | 0.00523 (inactive) | inactive | -11.3% (inactive) | -12.7% (inactive)
18 | O=C(c1cccc2c1C(=O)N(Cc1cccnc1)C2)N1CCN(c2ccccc2)CC1 | 941 | 9.3% (inactive) | -5.7% (inactive) | 103% | -104% (inactive) | 135% | -0.365 (inactive) | -6e-05 (inactive) | 0.00499 (inactive) | inactive | 13.7% (inactive) | 9.9% (inactive)
19 | CS(=O)(=O)N(CC(=O)Nc1ccc2c(c1)OCO2)Cc1ccc(Cl)cc1 | 303 | 8.9% (inactive) | -3.1% (inactive) | 92% | -20.4% (inactive) | 88.8% | -0.428 (inactive) | -6.6e-05 (inactive) | 0.00445 (inactive) | inactive | 11.9% (inactive) | 17.7% (inactive)
20 | c1ccc2c(SCc3cn4cccnc4n3)ncnc2c1 | 553 | -14.3% (inactive) | 0.5% (inactive) | 109% | 6.3% (inactive) | 93.9% | -0.341 (inactive) | -5.7e-05 (inactive) | 0.00553 (inactive) | inactive | 3.66% (inactive) | -0.28% (inactive)
21 | CN/C=C1\C(=O)C(C)(C)Oc2ccc3ccc(=O)oc3c21 | 544 | -12.4% (inactive) | -24.8% (inactive) | 101% | -38.4% (inactive) | 129% | -0.384 (inactive) | -2.1e-05 (inactive) | 0.00506 (inactive) | inactive | 8.59% (inactive) | 8.49% (inactive)
22 | O=C(NCc1ccco1)c1cc2sccc2n1Cc1ccccc1 | 455 | 5% (inactive) | 8.8% (inactive) | 114% | -33.7% (inactive) | 110% | -0.463 (inactive) | 5.4e-05 (inactive) | 0.00405 (inactive) | inactive | -19.7% (inactive) | -28.5% (inactive)
23 | O=C(CSCc1n[nH]c(=O)[nH]1)NCCOc1cccc(Oc2ccccc2)c1 | 615 | -13% (inactive) | 8.5% (inactive) | 77.7% | -16.1% (inactive) | 105% | -0.417 (inactive) | -6.7e-05 (inactive) | 0.00545 (inactive) | inactive | -14.2% (inactive) | 2.61% (inactive)
24 | Cn1c(CSc2nc3ccccc3s2)nnc1SCC(=O)NCCN1CCOCC1 | 487 | 4.5% (inactive) | -3.4% (inactive) | 94.1% | -23% (inactive) | 125% | -0.409 (inactive) | -8.1e-06 (inactive) | 0.00477 (inactive) | inactive | -5.77% (inactive) | 13.9% (inactive)
25 | CC(=O)NCCC(=O)Nc1ccc(C)c(F)c1 | 417 | -4.4% (inactive) | -5.1% (inactive) | 109% | -55.7% (inactive) | 110% | -0.451 (inactive) | -1.3e-05 (inactive) | 0.00617 (inactive) | inactive | -3.46% (inactive) | -7.08% (inactive)
26 | O=C(COc1ccc(F)cc1)Nc1ccc(-n2cnnn2)cc1 | 568 | 1.1% (inactive) | 34.2% (inactive) | 90.5% | 52.5% (inactive) | 62.3% | -0.409 (inactive) | -0.000109 (inactive) | 0.00564 (inactive) | inactive | 8.39% (inactive) | 1.26% (inactive)
27 | CCc1ccc2[nH]c(=O)c(C(c3nnnn3CC3CCCO3)N3CCN4CCCC4C3)cc2c1 (centres undefined) | 314 | 12.3% (inactive) | -16.9% (inactive) | 107% | 13.9% (inactive) | 102% | -0.382 (inactive) | -5.9e-05 (inactive) | 0.00534 (inactive) | inactive | 9.53% (inactive) | 4.74% (inactive)

From PubChem BioAssay
